From ChEMBL document CHEMBL1275350, “First in class, potent, and orally bioavailable NADPH oxidase isoform 4 (Nox4) inhibitors for the treatment of idiopathic pulmonary fibrosis” (J Med Chem, 2010)
pKi: −log10 of the molar value.

Columns and labels:
[1] = target: T1, NADPH oxidase 4 (Homo sapiens, UniProt Q9NPH5); assay: Inhibition of human NOX4 overexpressed in T-REx-293 cell membrane assessed as ROS production by cell free assay in presence of NADPH; settings: in the assay text read “T-REx-293 cell membrane” for “human PMN cell membrane”
T1 sequence (Q9NPH5 whole entry): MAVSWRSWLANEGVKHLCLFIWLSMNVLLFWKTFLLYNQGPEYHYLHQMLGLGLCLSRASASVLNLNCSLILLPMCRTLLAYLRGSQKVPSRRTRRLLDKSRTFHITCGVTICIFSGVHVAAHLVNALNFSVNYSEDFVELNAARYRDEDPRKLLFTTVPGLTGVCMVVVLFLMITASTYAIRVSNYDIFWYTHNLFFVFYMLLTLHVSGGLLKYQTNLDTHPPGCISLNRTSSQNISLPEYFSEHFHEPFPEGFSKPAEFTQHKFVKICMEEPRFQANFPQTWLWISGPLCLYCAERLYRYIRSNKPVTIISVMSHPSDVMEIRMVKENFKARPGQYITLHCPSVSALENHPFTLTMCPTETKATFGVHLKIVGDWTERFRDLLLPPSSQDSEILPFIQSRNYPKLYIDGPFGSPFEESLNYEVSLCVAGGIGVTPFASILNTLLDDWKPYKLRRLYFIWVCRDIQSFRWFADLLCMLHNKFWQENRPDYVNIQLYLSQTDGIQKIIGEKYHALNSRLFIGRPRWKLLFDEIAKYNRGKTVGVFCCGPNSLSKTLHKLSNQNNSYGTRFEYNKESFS
Outline: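 hNOX4 T-REx-293 cells induced with tetracycline (1 μg/mL, 24 h), sonicated in sucrose/NaCl/EGTA PBS buffer pH 7.4, membranes taken from a sucrose gradient. NADPH-triggered ROS measured by Amplex Red/HRP in PBS, with compound at 1 nM–100 μM, 20 min at 37 °C. Ki by Cheng-Prusoff from ≥3 triplicate experiments.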

[2] = Half life in Sprague-Dawley rat at 10 mg/kg, po; type: ADME, organism-based; set-up: dose 10 mg/kg, route oral; settings: in vivo
Outline: (§1)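 Parallel design with six male rats: three given 5 mg/kg iv in EDPW (10% EtOH, 10% DMA, 30% PG, 50% water), three given 10 mg/kg orally in aqueous 0.5% CMC with 0.25% Tween 20. Carotid cannula blood sampled up to 24 h. Plasma levels by LC/MS/MS (LLOQ 1.00 ng/mL). Noncompartmental analysis.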

[3] = Clearance in Sprague-Dawley rat at 5 mg/kg, iv; type: ADME, organism-based; set-up: dose 5 mg/kg, route intravenous; settings: in vivo; outline: as §1
[4] = Half life in Sprague-Dawley rat at 5 mg/kg, iv; type: ADME, organism-based; set-up: dose 5 mg/kg, route intravenous; settings: in vivo; outline: as §1
[5] = Permeability across human Caco-2 cell membrane at 10 uM after 2 hrs; type: ADME, cell-based
Outline: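 Caco-2 monolayers grown 20 days in DMEM, used when TEER >800 Ω·cm2. Dosed at 10 μM final in HBSS pH 6.5 with 1% DMSO, apical-to-basolateral and basolateral-to-apical. Incubated 2 h at 37 °C, both compartments sampled, LC-MS/MS with five-point calibration. Papp = (dQ/dt)/(C0A).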

[6] = Volume of distribution at steady state in Sprague-Dawley rat at 5 mg/kg, iv; type: ADME, organism-based; set-up: dose 5 mg/kg, route intravenous; settings: in vivo, read-out: Vdss
Outline: (§2)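 Parallel design in male rats, three per group. Group 1: 5 mg/kg iv in EDPW (10% EtOH, 10% DMA, 30% PG, 50% water). Group 2: 10 mg/kg oral in aqueous 0.5% CMC with 0.25% Tween 20. Carotid cannula blood drawn up to 24 h. Plasma measured by LC/MS/MS (LLOQ 1.00 ng/mL), noncompartmental analysis.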

[7] = Oral bioavailability in Sprague-Dawley rat at 10 mg/kg; type: ADME, organism-based; settings: in vivo; outline: as §2
[8] = Cmax in Sprague-Dawley rat at 10 mg/kg, po; type: ADME, organism-based; set-up: dose 10 mg/kg, route oral; settings: in vivo; outline: as §1
[9] = Clearance in Sprague-Dawley rat at 10 mg/kg, po; type: ADME, organism-based; set-up: dose 10 mg/kg, route oral; settings: in vivo; outline: as §1
[10] = Intrinsic clearance in human liver microsomes assessed as per mg of protein at 0.5 uM; type: ADME, Microsome
Outline: (§3)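 Phase I stability assay in pooled liver microsomes (human: male and female; rat: male Sprague-Dawley). Microsomes at 0.5 mg/mL final in 0.1 M phosphate pH 7.4. Compound 0.5 μM final, 0.25% DMSO. Preincubated at 37 °C, reaction started with 1 mM NADPH. Sampled at 0, 5, 15, 30 and 45 min, with a 45 min minus-NADPH control. Methanol quench with internal standard, LC/MS-MS, intrinsic clearance calculated.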

[11] = Cmax in Sprague-Dawley rat at 5 mg/kg, iv; type: ADME, organism-based; set-up: dose 5 mg/kg, route intravenous; settings: in vivo; outline: as §1
[12] = AUC (infinity) in Sprague-Dawley rat at 10 mg/kg, po; type: ADME, organism-based; set-up: time infinity, dose 10 mg/kg, route oral; settings: plasma; outline: as §1
[13] = AUC (infinity) in Sprague-Dawley rat at 5 mg/kg, iv; type: ADME, organism-based; set-up: time infinity, dose 5 mg/kg, route intravenous; settings: plasma; outline: as §1
[14] = Tmax in Sprague-Dawley rat at 10 mg/kg, po; type: ADME, organism-based; set-up: dose 10 mg/kg, route oral; settings: in vivo; outline: as §2
[15] = Intrinsic clearance in Sprague-Dawley rat liver microsomes assessed per mg of protein at 0.5 uM; type: ADME, Microsome; outline: as §3

| pKi [1] | Compound | further results |
| --- | --- | --- |
| 6.89 | Cn1c(-c2ccccc2F)c2c(=O)n(-c3ccccc3Cl)[nH]c2cc1=O | – |
| 6.94 | O=c1c2c(CN3CCCC3)n(CCc3ccccn3)c(=O)cc2[nH]n1-c1ccc(F)cc1Cl | half-life [2]: 1.13 h; clearance [3]: 26.8 mL/min/kg; half-life [4]: 3.3 h; Papp at 2 h, 10 µM [5]: 7.3 ×10⁻⁶ cm/s; Vd [6]: 1.49 L/kg; bioavailability [7]: 39%; Cmax [8]: 2830 ng/mL; CL/F [9]: 73.2 mL/min/kg; microsomal CLint at 0.5 µM [10]: 45.4 µL/min/mg; Cmax [11]: 6190 ng/mL; AUC(0-inf) [12]: 2430 ng·h/mL; AUC(0-inf) [13]: 3130 ng·h/mL; Tmax [14]: 0.33 h; microsomal CLint at 0.5 µM [15]: 62.3 µL/min/mg |
| 6.50 | COCCn1[nH]c2cc(=O)n(Cc3ccccn3)c(C)c2c1=O | – |
| 6.06 | Cc1c2c(=O)n(-c3ccc(F)cc3)[nH]c2cc(=O)n1Cc1ccccc1 | – |
| 6.66 | Cc1c2c(=O)n(-c3ccccc3Cl)[nH]c2cc(=O)n1NC(=O)COc1ccc(F)cc1 | – |
| 6.28 | Cc1c2c(=O)n(-c3ccccc3Cl)[nH]c2cc(=O)n1CC1CCCCC1 | – |
| 6.49 | Cc1c2c(=O)n(CCOc3ccc(Cl)cc3)[nH]c2cc(=O)n1Cc1ccccn1 | – |
| 5.33 | Cc1c2c(=O)n(-c3nc4ccccc4s3)[nH]c2cc(=O)n1CCc1c[nH]cn1 | – |
| 6.53 | Cc1c2c(=O)n(-c3cccc(C#N)c3)[nH]c2cc(=O)n1C | – |
| 5.51 | Cc1c2c(=O)n(-c3ccc(OCc4ccccc4)cc3)[nH]c2cc(=O)n1C | – |
| 6.67 | Cc1c2c(=O)n(-c3ccccc3Cl)[nH]c2cc(=O)n1C | microsomal CLint at 0.5 µM [15]: 49.3 µL/min/mg |
| 6.48 | Cc1c2c(=O)n(CCc3ccccc3)[nH]c2cc(=O)n1Cc1ccccn1 | – |
| 6.41 | Cc1c2c(=O)n(C)[nH]c2cc(=O)n1Cc1ccccn1 | – |
| 6.37 | Cc1c2c(=O)n(-c3ccccc3Cl)[nH]c2cc(=O)n1CCCC(=O)N1CCN(C)CC1 | – |
| 6.51 | Cc1c2c(=O)n(-c3ccccc3F)[nH]c2cc(=O)n1C | – |
| 6.29 | Cc1c2c(=O)n(-c3ccccc3Cl)[nH]c2cc(=O)n1Cc1ccc(CN2CCN(C)CC2)cc1 | – |
| < 4.52 | Cc1c2c(=O)n(-c3ccccc3)n(Cc3ccccc3Cl)c2cc(=O)n1CCCN1CCCC1=O | – |
| 6.63 | Cc1c2c(=O)n(-c3ccccc3Cl)[nH]c2cc(=O)n1CCN(C)C | – |
| 6.47 | Cc1c2c(=O)n(-c3cccc(Cl)c3)[nH]c2cc(=O)n1C | microsomal CLint at 0.5 µM [15]: 163 µL/min/mg |
| 6.66 | Cc1c2c(=O)n(Cc3cc(Cl)ccc3Cl)[nH]c2cc(=O)n1Cc1ccccn1 | – |
| 6.39 | CC(=O)n1c2cc(=O)n(Cc3cccnc3)c(C)c2c(=O)n1-c1ccccc1 | – |
| 6.40 | CC(=O)n1c2cc(=O)n(Cc3cccnc3)c(C)c2c(=O)n1-c1ccccc1C | – |
| 6.35 | Cc1c2c(=O)n(CCN3CCOCC3)[nH]c2cc(=O)n1Cc1ccccn1 | – |
| 6.63 | Cc1c2c(=O)n(-c3ccccc3Cl)[nH]c2cc(=O)n1Cc1cccc(N2CCOCC2)n1 | microsomal CLint at 0.5 µM [15]: 71.6 µL/min/mg |
| < 4.52 | Cc1c2c(=O)n(-c3nc4ccccc4s3)n(Cc3ccccn3)c2cc(=O)n1CC1CCOC1 (stereo not given) | – |
| 5.28 | Cc1c2c(=O)n(-c3ccccc3)[nH]c2cc(=O)n1CCc1ccccc1 | – |
| 6.80 | Cc1c2c(=O)n(-c3ccccc3Cl)[nH]c2cc(=O)n1CC#Cc1ccccc1 | microsomal CLint at 0.5 µM [15]: 178 µL/min/mg |
| 5.85 | Cc1c2c(=O)n(-c3ccc(S(=O)(=O)N4CCN(C)CC4)cn3)[nH]c2cc(=O)n1C | – |
| 6.63 | Cc1c2c(=O)n(-c3ccc(F)cc3Cl)[nH]c2cc(=O)n1Cc1ccccn1 | Papp at 2 h, 10 µM [5]: 13.4 ×10⁻⁶ cm/s; microsomal CLint at 0.5 µM [10]: 37.6 µL/min/mg; microsomal CLint at 0.5 µM [15]: 84.2 µL/min/mg |
